Assay results: ChEMBL document CHEMBL2086294, “Kinetics and docking studies of two potential new inhibitors of the nucleoside hydrolase from Leishmania donovani” (Eur J Med Chem, 2012)
Activity calls are given as the source filed them. The calls are words filed in the database; no cut-off is given here.

Experiments:
[1] = target: Xanthine dehydrogenase/oxidase (Homo sapiens, UniProt P47989); assay: Inhibition of xanthine oxidase using hypoxanthine as substrate by UV-Vis spectrophotometry
How it was run: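 Control with xanthine oxidase and hypoxanthine: uric acid formation followed spectrophotometrically, with and without test compound.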

[2] = Inhibition of Leishmania donovani recombinant nucleoside hydrolase expressed in Escherichia coli DH5alpha coexpressing MBP using inosine as substrate by xanthine oxidase-coupled assay
How it was run: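 MBP-fused enzyme (13 nM) with 0.3 mM inosine and xanthine oxidase (60 milliunits/mL) in 20 mM phosphate pH 8.0. Uric acid formation read at 293 nm, with at least six inhibitor concentrations. IC50 from nonlinear dose-response fit of % inhibition. Ki from five or six inhibitor concentrations at a substrate level near KM, converted with the Cheng–Prusoff equation.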

[3] = system: Leishmania donovani; assay: Competitive inhibition of Leishmania donovani recombinant nucleoside hydrolase expressed in Escherichia coli DH5alpha coexpressing MBP using inosine as substrate by Lineweaver-Burk plot analysis
[4] = system: Leishmania donovani; assay: Ratio of inosine Km to compound Ki for Leishmania donovani recombinant nucleoside hydrolase
[5] = system: Leishmania donovani; assay: Activity of Leishmania donovani recombinant nucleoside hydrolase expressed in Escherichia coli DH5alpha coexpressing MBP
How it was run: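 LdNH fused to MBP, expressed from pMAL-c2-NH36 in E. coli DH5α (IPTG 0.3 mM, 2 h) and amylose-purified. Inosine hydrolysis coupled to excess xanthine oxidase (60 milliunits/mL) converting hypoxanthine to uric acid, read at 293 nm. 13 nM enzyme, inosine 0.3–3.0 KM, 20 mM phosphate pH 8.0, room temperature, triplicate. KM and Vmax from nonlinear Michaelis–Menten fit of initial velocities.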

Chain of Xanthine dehydrogenase/oxidase (P47989 whole entry): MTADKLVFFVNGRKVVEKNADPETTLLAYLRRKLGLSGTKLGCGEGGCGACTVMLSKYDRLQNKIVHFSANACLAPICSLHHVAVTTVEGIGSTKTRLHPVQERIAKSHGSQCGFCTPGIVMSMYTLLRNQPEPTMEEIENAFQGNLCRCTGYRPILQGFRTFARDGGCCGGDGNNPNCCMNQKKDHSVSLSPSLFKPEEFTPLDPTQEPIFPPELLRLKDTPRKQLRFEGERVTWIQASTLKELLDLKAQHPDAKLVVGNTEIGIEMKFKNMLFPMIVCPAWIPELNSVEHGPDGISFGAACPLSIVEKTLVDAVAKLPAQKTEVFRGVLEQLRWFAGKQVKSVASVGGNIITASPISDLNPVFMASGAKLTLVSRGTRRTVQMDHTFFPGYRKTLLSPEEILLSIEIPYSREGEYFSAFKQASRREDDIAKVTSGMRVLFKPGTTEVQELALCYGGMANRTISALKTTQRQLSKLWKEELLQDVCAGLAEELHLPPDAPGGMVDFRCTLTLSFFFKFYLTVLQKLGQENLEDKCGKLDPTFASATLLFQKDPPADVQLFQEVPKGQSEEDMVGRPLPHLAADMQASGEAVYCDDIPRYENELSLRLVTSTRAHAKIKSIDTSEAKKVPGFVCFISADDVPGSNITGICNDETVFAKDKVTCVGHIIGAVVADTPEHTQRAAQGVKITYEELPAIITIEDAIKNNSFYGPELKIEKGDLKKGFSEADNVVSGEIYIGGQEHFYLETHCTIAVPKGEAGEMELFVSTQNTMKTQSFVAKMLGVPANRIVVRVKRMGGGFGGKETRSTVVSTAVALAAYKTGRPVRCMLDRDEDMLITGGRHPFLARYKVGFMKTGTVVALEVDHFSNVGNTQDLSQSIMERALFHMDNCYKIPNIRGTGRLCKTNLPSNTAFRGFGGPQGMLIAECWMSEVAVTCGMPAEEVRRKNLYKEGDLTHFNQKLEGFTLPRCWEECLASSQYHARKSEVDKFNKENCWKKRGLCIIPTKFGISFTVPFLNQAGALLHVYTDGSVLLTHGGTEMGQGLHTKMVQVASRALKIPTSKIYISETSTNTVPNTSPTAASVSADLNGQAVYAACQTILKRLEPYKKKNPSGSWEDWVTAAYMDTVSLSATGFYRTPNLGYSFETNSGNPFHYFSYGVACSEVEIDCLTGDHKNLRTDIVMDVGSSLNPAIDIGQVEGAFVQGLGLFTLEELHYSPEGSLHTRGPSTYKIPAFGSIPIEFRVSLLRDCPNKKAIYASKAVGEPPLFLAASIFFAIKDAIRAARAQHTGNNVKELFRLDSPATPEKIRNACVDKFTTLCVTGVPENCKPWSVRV

Row | inhibition (INH) [1] | IC50 [2] | inhibition [3] | Ratio [4] | Km [5] | Compound | Ki [2]
1 | Not Active | 2.66 µM | Active | 270 |  | O=C(O)c1cn([C@@H]2O[C@H](CO)[C@@H](O)[C@H]2O)c2ccc(Cl)cc2c1=O | 1.6 µM
2 |  |  |  |  | 434 µM | O=c1[nH]cnc2c1ncn2[C@@H]1O[C@H](CO)[C@@H](O)[C@H]1O | 
3 | Not Active | 28.9 µM | Active | 26 |  | O=C(O)c1cn([C@@H]2O[C@H](CO)[C@@H](O)[C@H]2O)c2ccc(F)cc2c1=O | 17 µM
